Measurements published in ChEMBL document CHEMBL1139773, “New fluoro-diphenylchalcogen derivatives to explore the serotonin transporter by PET” (Bioorg Med Chem Lett, 2007).

How the values were obtained:
Assay type in all cases: tissue-based
[1] = biological target: T1, Sodium-dependent serotonin transporter (Rattus norvegicus, UniProt P31652); assay: Displacement of [3H]paroxetine from SERT in rat brain
Method in brief: (§1)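 Competition binding in rat cortical and striatal brain homogenates, with tissue assignment per transporter not specified. Radioligands were [3H]WIN 35,428 for DAT, [3H]nisoxetine for NET and [3H]paroxetine for SERT. Ki values are means of two independent experiments, each run in triplicate; some entries come from a single experiment (n = 1, in triplicate).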

[2] = biological target: Sodium-dependent dopamine transporter (Rattus norvegicus, UniProt P23977); assay: Displacement of [3H]WIN-35428 from DAT in rat brain; method in brief: as §1
[3] = biological target: Norepinephrine transporter (Rattus norvegicus, UniProt Q9WTR4); assay: Displacement of [3H]nisoxetine from NET in rat brain; method in brief: as §1
[4] = biological target: T1, Sodium-dependent serotonin transporter; assay: Displacement of [3H]citalopram from SERT in rat brain

Sequence of Norepinephrine transporter (Q9WTR4 whole entry): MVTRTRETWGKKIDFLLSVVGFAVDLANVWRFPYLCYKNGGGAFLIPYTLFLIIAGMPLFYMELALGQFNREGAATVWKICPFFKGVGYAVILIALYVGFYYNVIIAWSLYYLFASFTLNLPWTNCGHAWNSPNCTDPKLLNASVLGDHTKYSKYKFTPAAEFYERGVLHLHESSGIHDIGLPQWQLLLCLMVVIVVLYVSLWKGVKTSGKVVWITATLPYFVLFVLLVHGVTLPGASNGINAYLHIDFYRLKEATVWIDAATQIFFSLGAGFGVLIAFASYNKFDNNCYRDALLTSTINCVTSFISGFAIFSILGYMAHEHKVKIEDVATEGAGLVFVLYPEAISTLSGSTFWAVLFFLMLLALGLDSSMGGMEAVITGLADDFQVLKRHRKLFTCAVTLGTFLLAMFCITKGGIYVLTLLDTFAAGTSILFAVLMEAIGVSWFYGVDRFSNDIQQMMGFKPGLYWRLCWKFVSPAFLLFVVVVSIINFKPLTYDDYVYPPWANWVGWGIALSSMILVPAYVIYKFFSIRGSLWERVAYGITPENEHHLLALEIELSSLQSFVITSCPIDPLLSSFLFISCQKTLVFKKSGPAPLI
Sequence of Sodium-dependent dopamine transporter (P23977 whole entry): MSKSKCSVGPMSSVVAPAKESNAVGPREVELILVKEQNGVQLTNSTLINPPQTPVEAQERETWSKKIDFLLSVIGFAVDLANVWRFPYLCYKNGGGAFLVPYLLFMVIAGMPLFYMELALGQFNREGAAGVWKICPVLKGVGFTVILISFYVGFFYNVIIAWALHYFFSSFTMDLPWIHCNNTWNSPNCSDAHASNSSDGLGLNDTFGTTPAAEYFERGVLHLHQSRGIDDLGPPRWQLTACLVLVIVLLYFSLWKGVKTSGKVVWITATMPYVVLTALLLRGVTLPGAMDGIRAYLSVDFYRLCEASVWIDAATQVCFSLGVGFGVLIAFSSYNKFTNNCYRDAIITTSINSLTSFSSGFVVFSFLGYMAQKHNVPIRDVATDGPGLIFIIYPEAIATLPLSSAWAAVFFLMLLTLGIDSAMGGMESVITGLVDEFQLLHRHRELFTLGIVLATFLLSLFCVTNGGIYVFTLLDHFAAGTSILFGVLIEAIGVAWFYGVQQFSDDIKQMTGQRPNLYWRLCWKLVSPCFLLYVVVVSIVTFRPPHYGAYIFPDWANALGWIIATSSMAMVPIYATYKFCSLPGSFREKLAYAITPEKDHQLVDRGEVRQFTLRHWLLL
T1 sequence (P31652 whole entry): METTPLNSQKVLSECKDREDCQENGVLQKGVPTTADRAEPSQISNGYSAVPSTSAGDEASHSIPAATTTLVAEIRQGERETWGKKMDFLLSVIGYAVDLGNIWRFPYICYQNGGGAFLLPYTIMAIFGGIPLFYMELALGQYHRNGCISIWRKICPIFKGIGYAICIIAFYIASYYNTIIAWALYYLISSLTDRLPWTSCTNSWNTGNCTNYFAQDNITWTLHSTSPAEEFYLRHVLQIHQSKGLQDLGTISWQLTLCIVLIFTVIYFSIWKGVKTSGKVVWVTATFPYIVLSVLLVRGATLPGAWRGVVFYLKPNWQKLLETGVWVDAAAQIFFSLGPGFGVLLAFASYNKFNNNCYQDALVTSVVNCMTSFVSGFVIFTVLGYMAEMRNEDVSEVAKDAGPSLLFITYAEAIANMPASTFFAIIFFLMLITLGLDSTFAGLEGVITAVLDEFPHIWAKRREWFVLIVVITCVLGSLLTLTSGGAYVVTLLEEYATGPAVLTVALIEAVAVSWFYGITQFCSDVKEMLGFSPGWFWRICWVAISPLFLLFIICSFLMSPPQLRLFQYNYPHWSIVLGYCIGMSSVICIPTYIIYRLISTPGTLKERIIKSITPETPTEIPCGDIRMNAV

SMILES	Ki [1] [nM]	Ki [2] [nM]	Ki [3] [nM]	Ki [4] [nM]
Cc1ccc(Sc2ccccc2CN(C)C)c(N)c1	0.62	4160	–	–
Cc1ccc(Sc2ccc(F)cc2CN(C)C)c(N)c1	0.27	3650	1040	–
CN(C)Cc1cc(F)ccc1Sc1ccc(Cl)cc1N	0.35	1840	919	–
CN(C)Cc1cc(F)ccc1Sc1ccc(C#N)cc1N	–	14100	17900	0.28
CN(C)Cc1ccccc1Oc1ccc(F)cc1N	13.4	4360	1080	–

The next lines start with the values.

Ki [1] [nM]	Ki [2] [nM]	Ki [3] [nM]	Ki [4] [nM]	SMILES
–	2530	2740	2.06	CN(C)Cc1cc(Cl)ccc1Oc1ccc(F)cc1N
2.91	68300	5550	–	CN(C)Cc1cc(F)ccc1Oc1ccc(C#N)cc1N
7.01	2790	518	–	Cc1ccc(Oc2ccc(F)cc2CN(C)C)c(N)c1
